Measured values: ChEMBL document CHEMBL1123812, “Pyrroloisoquinoline antidepressants. 2. In-depth exploration of structure-activity relationships” (J Med Chem, 1987)
The source made the active and inactive calls.

Key:
Mus musculus [1] = assay: (§1) Ability to antagonise intraperitoneal dose; inactive (<10% antagonism) at 30 mgjkg is represented as I-30.; format: functional, organism-based
How it was run: (§2)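 Swiss Webster male albino mice, nonfasted, 18–24 g, 10 per dose and in saline control. Compound given ip 30 min before TBZ 32 mg/kg ip. Motor activity and ptosis scored. Response corrected by Abbott's formula when control response was 90% or less. Doses expressed as free base.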

Rattus norvegicus [2] = assay: Ability to inhibit the uptake of tritiated serotonin(5-HT) at 0.1 mg/kg concentration; format: functional
Mus musculus [3] = assay: Ability to antagonise tetrabenazine (TBZ)-induced depression measured in mice for ptosis by 10 mg/kg i.p. dose; inactive (<10% antagonism) at 30 mgjkg is represented as I-30.; format: functional, organism-based; set-up: dose 10 mg/kg; how it was run: as §2
Mus musculus [4] = organism: Mus musculus; assay: Gross behavioral effects ascertained in mice; D indicates significant depressant properties.; format: functional, organism-based
How it was run: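 Male Swiss Webster albino mice, 18–24 g, three per dose, given ip 1, 3, 10, 30, 100 and 300 mg/kg. Gross behaviour observed and held 4 days. Estimated LD50 range from lethality count on day 4. Scored as weak stimulant/depressant, significant stimulant, significant depressant or overt convulsant.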

Mus musculus [5] = assay: Ability to antagonise intraperitoneal dose; inactive (<10% antagonism) at 30 mg/kg is represented as I-30.; format: functional, organism-based; set-up: dose 30 mg/kg
How it was run: (§3)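 Nonfasted male Swiss Webster mice, 18–24 g, ten per dose level and in saline controls. Test compound given ip 30 min before tetrabenazine 32 mg/kg ip; dose expressed as free base. Motor activity and ptosis scored. Control response ≤90% corrected by Abbott's formula.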

Mus musculus [6] = assay: as §1; format: functional, organism-based; how it was run: as §3; remark: listed apart in the source
Rattus norvegicus [7] = organism: Rattus norvegicus; assay: Ability to inhibit the uptake of tritiated serotonin(5-HT) %inhibition; format: functional
How it was run: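 Rat brain synaptosomes (male Wistar P2 fraction) from hypothalamus (NE), striatum (DA) or cerebral cortex (5-HT), in Tris or HEPES Krebs-type medium with nialamide, pH 7.4. Preincubation 10 min at 37 °C with compound. Then [3H]NE 100–300 nM, [3H]DA 50–300 nM or [3H]5-HT 100–200 nM added for 3 min (DA) or 6–10 min (NE, 5-HT). Blanks kept on ice. Filtration and scintillation counting. Percent inhibition at 0.100 μM when weak.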

Mus musculus [8] = organism: Mus musculus; assay: Antagonism of tetrabenazine (TBZ)-induced depression in mice measured for ptosis; format: functional; details: Mus musculus; read-out: ED50; how it was run: as §3
[9] = molecular target: D(2) dopamine receptor (Rattus norvegicus) (UniProt P61169); assay: Binding affinity towards dopamine receptor D2 at 1.0 uM concentration
D(2) dopamine receptor (Rattus norvegicus), sequence (P61169 whole entry): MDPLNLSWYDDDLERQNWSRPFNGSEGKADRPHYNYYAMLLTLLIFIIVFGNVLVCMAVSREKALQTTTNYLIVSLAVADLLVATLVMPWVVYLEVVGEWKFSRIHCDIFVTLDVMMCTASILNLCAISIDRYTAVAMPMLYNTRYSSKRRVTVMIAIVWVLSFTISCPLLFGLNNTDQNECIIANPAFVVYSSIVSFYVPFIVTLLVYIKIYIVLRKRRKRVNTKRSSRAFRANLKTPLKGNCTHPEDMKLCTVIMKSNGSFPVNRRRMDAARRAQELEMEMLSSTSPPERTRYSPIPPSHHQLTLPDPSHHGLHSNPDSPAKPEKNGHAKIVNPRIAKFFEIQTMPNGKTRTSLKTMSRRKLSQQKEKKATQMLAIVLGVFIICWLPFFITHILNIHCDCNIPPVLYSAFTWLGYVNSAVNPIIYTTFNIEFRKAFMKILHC
How it was run: (§4)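 Rat brain crude synaptic membranes in 20 mM NaHEPES pH 7.5. Ligands: α1 cortex […] 0.4 nM, nonspecific with (-)-NE 100 μM, 30 min at 25 °C. […] D2 striatum [3H]spiperone 0.05 nM with (+)-butaclamol 1 μM, 45 min at 37 °C. S1 cortex [3H]5-HT 1 nM plus glutathione and MgCl2, with 5-HT 10 μM, 20 min at 37 °C. […] Samples filtered on GF/B and counted.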

[10] = molecular target: Serotonin 1 (5-HT1) receptor (Rattus norvegicus) (UniProt P28564+P30940+P19327+P28565); assay: Binding affinity towards serotonin S1 receptor at 1.0 uM; format: protein assay; how it was run: as §4
Mus musculus [11] = organism: Mus musculus; assay: Gross behavioral effects ascertained in mice; W indicates weak stimulant or depressant activity of little significance.; format: functional, organism-based
How it was run: (§5)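 Male Swiss Webster mice, 18–24 g, three per dose, given ip doses of 1, 3, 10, 30, 100 and 300 mg/kg. Observed for gross behavior and held for 4 days. Scored as weak (W), stimulant (S), depressant (D) or convulsant (C).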

[12] = molecular target: Sodium-dependent serotonin transporter (Rattus norvegicus) (UniProt P31652); assay: Inhibition of tritiated serotonin(5-HT) uptake at 0.1 uM concentration; format: functional
Sodium-dependent serotonin transporter (Rattus norvegicus), sequence (P31652 whole entry): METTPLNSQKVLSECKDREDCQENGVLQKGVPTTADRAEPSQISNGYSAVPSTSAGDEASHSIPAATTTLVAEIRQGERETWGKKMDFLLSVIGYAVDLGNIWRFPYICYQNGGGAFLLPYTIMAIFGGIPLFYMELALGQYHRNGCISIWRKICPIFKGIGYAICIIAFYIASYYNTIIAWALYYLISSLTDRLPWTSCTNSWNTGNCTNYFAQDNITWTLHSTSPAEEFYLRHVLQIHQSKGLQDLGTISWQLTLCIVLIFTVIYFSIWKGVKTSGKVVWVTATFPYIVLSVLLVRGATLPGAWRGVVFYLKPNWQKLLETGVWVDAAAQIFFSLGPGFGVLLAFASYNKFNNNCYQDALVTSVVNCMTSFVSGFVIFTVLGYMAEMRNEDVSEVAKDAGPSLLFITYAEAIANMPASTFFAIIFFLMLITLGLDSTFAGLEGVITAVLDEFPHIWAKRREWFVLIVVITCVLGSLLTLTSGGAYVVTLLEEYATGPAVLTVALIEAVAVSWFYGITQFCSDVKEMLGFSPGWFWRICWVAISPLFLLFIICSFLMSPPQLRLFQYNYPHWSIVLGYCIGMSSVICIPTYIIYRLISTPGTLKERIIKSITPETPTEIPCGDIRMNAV
How it was run: (§6)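 Male Wistar rat brain synaptosomes (P2 fraction): hypothalamus for NE, striatum for DA, cerebral cortex for 5-HT. Buffer is Tris- or HEPES-buffered salt medium with glucose, ascorbate and nialamide, pH 7.4 at 37 °C. Preincubated 10 min at 37 °C with compound. Uptake started with [3H]NE 100–300 nM, [3H]DA 50–300 nM or [3H]5-HT 100–200 nM, incubated 3 min (DA) or 6–10 min (NE, 5-HT). Blanks held on ice. Filtered, counted by scintillation.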

[13] = molecular target: Serotonin 2 (5-HT2) receptor (Rattus norvegicus) (UniProt P30994+P08909+P14842); assay: (§7) Binding affinity towards 5-hydroxytryptamine 2 receptor at 1.0 uM concentration; format: protein assay; how it was run: as §4
Serotonin 2 (5-HT2) receptor (Rattus norvegicus), sequence (P08909 whole entry, looked up): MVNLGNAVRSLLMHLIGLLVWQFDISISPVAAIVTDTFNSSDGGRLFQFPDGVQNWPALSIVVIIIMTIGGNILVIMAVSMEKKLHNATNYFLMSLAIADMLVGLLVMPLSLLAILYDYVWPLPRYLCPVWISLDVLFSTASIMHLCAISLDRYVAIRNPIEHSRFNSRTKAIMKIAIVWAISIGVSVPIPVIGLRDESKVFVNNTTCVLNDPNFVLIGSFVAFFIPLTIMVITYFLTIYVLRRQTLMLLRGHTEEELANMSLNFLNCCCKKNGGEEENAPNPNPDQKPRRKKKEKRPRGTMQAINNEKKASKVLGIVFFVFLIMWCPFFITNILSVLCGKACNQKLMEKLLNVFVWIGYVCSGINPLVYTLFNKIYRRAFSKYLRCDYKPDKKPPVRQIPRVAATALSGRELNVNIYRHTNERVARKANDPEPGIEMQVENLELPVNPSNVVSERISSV
Serotonin 2 (5-HT2) receptor (Rattus norvegicus), sequence (P14842 whole entry, looked up): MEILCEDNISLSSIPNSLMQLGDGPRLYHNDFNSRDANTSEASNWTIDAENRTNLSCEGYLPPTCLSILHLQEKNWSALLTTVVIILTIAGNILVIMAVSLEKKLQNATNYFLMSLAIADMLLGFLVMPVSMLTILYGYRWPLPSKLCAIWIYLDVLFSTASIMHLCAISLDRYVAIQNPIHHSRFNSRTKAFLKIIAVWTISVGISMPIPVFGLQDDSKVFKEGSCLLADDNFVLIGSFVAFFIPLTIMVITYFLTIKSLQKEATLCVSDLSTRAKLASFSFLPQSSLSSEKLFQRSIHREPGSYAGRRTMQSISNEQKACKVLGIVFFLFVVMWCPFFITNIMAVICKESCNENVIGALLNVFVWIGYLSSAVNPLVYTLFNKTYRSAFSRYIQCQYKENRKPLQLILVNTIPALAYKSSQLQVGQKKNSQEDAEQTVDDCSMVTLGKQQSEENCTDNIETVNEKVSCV
Serotonin 2 (5-HT2) receptor (Rattus norvegicus), sequence (P30994 whole entry, looked up): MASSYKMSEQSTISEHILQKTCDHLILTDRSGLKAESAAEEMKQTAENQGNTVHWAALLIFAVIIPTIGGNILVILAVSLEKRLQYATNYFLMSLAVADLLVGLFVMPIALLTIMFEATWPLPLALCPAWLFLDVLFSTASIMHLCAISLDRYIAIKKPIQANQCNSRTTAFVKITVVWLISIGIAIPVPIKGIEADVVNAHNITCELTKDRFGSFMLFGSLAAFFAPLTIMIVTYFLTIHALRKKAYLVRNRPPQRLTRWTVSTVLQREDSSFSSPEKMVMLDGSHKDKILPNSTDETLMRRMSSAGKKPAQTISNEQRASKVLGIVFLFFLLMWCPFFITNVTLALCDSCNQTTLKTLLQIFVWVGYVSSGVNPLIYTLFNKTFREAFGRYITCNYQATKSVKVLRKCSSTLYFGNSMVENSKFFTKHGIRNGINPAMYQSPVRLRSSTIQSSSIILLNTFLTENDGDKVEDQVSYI

[14] = molecular target: Sodium-dependent dopamine transporter (Rattus norvegicus) (UniProt P23977); assay: Inhibition of tritiated dopamine (DA) uptake at 0.1 uM concentration; format: functional; how it was run: as §6
Sodium-dependent dopamine transporter (Rattus norvegicus), sequence (P23977 whole entry): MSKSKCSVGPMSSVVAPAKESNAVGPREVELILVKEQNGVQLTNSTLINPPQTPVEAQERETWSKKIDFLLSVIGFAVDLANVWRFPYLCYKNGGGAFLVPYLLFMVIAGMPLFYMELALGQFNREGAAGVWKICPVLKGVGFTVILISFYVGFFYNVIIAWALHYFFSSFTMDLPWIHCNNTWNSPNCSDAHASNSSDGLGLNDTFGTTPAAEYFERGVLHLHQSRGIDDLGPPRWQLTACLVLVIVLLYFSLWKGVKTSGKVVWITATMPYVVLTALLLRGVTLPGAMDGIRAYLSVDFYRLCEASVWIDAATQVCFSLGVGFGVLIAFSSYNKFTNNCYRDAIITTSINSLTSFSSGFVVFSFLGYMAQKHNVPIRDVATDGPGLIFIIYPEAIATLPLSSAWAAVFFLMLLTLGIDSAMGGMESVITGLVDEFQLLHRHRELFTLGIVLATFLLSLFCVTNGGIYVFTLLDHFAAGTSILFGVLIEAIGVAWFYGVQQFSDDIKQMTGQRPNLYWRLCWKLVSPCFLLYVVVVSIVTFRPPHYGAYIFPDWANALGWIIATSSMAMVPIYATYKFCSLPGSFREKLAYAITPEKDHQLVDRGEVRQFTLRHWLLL

Mus musculus [15] = organism: Mus musculus; assay: Antagonism of tetrabenazine (TBZ)-induced depression measured in mice by motor activity; format: functional; details: Mus musculus; read-out: ED50; how it was run: as §3
Rattus norvegicus [16] = organism: Rattus norvegicus; assay: Ability to inhibit the uptake of tritiated norepinephrine (NE); format: functional; how it was run: as §6
Rattus norvegicus [17] = organism: Rattus norvegicus; assay: Ability to inhibit the uptake of tritiated serotonin(5-HT) at 1 uM concentration; format: functional
How it was run: (§8)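 Rat synaptosomal uptake as above: striatal P2 for [3H]DA (50–300 nM, 3 min) and cortical P2 for [3H]5-HT (100–200 nM, 6 min). 37 °C after 10-min preincubation with compound. […] Blanks incubated in ice water. Filter-retained tritium counted by liquid scintillation.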

Rattus norvegicus [18] = organism: Rattus norvegicus; assay: Ability to inhibit the uptake of tritiated dopamine (DA) at 1 uM concentration; format: functional; how it was run: as §8
Rattus norvegicus [19] = organism: Rattus norvegicus; assay: Ability to inhibit the uptake of tritiated norepinephrine (NE) at 0.1 uM concentration; format: functional; how it was run: as §6
[20] = molecular target: T1, Adrenergic receptor alpha-1 (Rattus norvegicus, UniProt P15823+P23944+P43140); assay: Binding affinity towards alpha-1 adrenergic receptor; format: protein assay
T1 sequence (P15823 whole entry): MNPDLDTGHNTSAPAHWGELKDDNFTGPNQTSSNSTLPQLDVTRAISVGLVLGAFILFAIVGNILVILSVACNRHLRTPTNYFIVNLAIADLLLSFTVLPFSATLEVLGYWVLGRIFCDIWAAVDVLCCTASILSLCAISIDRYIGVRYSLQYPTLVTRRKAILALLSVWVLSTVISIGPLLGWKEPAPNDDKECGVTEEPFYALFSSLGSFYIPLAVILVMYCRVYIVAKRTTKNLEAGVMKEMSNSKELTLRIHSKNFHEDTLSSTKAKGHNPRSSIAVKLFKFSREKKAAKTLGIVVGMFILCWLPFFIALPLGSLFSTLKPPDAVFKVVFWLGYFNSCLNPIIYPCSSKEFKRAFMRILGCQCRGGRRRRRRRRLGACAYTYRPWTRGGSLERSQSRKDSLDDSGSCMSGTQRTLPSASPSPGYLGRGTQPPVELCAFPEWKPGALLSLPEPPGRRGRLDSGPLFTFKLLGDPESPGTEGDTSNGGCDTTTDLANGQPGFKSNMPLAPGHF
T1 sequence (P23944 whole entry): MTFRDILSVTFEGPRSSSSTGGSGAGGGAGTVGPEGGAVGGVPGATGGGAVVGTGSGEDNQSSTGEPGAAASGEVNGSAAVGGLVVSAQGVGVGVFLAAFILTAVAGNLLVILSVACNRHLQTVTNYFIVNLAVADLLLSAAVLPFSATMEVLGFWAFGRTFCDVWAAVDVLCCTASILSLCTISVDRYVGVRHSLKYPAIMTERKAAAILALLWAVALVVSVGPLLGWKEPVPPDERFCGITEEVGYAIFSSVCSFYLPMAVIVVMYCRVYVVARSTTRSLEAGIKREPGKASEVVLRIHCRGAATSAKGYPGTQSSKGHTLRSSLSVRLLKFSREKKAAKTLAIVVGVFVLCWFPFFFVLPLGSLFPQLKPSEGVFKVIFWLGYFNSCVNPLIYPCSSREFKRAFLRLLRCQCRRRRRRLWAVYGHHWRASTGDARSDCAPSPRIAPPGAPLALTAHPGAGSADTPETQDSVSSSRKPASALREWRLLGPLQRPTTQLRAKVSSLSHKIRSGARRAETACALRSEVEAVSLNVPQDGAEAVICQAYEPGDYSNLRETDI
T1 sequence (P43140 whole entry): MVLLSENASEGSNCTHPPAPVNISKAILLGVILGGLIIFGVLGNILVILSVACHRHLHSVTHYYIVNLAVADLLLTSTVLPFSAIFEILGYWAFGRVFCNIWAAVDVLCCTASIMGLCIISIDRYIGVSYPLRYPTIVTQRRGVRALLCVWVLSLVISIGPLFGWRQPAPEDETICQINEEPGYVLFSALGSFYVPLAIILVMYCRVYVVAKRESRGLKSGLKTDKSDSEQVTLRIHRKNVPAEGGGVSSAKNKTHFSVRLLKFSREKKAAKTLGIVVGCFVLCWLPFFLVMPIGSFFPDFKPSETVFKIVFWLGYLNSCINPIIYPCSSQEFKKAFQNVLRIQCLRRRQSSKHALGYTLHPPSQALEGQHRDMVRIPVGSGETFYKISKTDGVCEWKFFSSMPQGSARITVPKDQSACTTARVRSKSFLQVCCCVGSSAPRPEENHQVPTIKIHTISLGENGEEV

[21] = molecular target: Norepinephrine transporter (Rattus norvegicus, UniProt Q9WTR4); assay: Inhibition of uptake of tritiated norepinephrine (NE) in rat synaptosomes; format: subcellular, Brain
Norepinephrine transporter, sequence (Q9WTR4 whole entry): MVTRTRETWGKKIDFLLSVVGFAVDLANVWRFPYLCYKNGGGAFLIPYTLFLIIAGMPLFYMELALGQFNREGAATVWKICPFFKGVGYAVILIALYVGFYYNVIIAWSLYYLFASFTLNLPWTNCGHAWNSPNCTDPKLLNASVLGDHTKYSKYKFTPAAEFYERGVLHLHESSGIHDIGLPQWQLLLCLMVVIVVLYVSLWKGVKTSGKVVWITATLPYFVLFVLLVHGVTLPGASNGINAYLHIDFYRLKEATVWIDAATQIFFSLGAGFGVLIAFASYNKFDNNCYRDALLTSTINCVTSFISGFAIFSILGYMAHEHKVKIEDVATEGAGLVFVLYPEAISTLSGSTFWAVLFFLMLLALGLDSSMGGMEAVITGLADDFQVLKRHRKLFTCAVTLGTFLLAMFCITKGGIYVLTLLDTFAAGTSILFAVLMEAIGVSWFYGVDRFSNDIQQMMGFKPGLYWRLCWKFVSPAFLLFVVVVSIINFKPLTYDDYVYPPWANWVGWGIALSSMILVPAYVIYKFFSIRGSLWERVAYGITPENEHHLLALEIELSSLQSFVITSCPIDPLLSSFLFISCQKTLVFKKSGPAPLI

[22] = molecular target: D(1A) dopamine receptor (Rattus norvegicus) (UniProt P18901); assay: Binding affinity towards dDopamine receptor D1 at 1.0 uM concentration; how it was run: as §4
D(1A) dopamine receptor (Rattus norvegicus), sequence (P18901 whole entry): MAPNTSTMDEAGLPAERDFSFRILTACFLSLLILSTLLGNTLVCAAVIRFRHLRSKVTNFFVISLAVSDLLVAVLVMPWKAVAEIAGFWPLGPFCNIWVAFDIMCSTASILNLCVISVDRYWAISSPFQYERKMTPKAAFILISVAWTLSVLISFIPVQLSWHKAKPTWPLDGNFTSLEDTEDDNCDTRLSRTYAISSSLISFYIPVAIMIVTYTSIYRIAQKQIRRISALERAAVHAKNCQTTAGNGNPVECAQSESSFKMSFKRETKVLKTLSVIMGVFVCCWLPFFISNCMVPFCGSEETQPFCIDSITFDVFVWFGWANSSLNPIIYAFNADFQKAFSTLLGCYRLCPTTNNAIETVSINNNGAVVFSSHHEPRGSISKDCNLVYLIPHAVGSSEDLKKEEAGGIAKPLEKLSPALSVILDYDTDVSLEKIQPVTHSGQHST

[23] = molecular target: Sodium-dependent dopamine transporter (Rattus norvegicus, UniProt P23977); assay: Inhibition of the uptake of tritiated dopamine (DA) in rat synaptosomes; format: subcellular, Brain
Sodium-dependent dopamine transporter, sequence (P23977 whole entry): as the sequence (P23977 whole entry) above

[24] = molecular target: Muscarinic acetylcholine receptor (Rattus norvegicus) (UniProt P08482+P08483+P08485+P08911+P10980); assay: Binding affinity towards Muscarinic acetylcholine receptor at 1.0 uM concentration; format: protein assay
[25] = molecular target: Adrenergic receptor alpha-2 (Rattus norvegicus) (UniProt P22086+P19328+P22909); assay: Binding affinity towards alpha-2 adrenergic receptor at 1.0 uM concentration; format: protein assay
Mus musculus [26] = organism: Mus musculus; assay: Gross behavioral effects ascertained in mice; S indicates significant stimulant properties.; format: functional, organism-based; how it was run: as §5
Rattus norvegicus [27] = organism: Rattus norvegicus; assay: Ability to inhibit the uptake of tritiated dopamine (DA) 0.1 uM concentration; format: functional; how it was run: as §6
[28] = molecular target: Sodium-dependent serotonin transporter (Rattus norvegicus) (UniProt P31652); assay: Ability to inhibit the uptake of [3H]- serotonin(5-HT) 0.1 uM concentration at rat brain synaptosomes; format: functional, subcellular; how it was run: as §6
[29] = molecular target: Norepinephrine transporter (Rattus norvegicus) (UniProt Q9WTR4); assay: Ability to inhibit the uptake of [3H]norepinephrine (NE) 0.1 uM concentration at rat brain synaptosomes; format: functional, subcellular; how it was run: as §6
Norepinephrine transporter (Rattus norvegicus), sequence (Q9WTR4 as listed by the source): as the sequence (Q9WTR4 whole entry) above

[30] = molecular target: Serotonin 2 (5-HT2) receptor (Rattus norvegicus, UniProt P30994+P08909+P14842); assay: as §7; format: protein assay

## c1ccc([C@@H]2CN3CCC[C@H]3c3ccsc32)cc1
Mus musculus [1]
  ED50: inactive
Rattus norvegicus [2]
  inhibition in vivo at 0.1 mg/kg: 28%
Mus musculus [3]
  ED50: inactive
Mus musculus [4]
  behavior: Significant depressant

## Br.c1csc([C@@H]2CN3CCC[C@H]3c3ccsc32)c1
Mus musculus [5]
  ED50: inactive
Mus musculus [6]
  ED50: inactive
Rattus norvegicus [7]
  Inhibition: 2%
Mus musculus [4]
  behavior: Significant depressant

## Br.Fc1ccc([C@@H]2CN3CCC[C@H]3c3cc(F)ccc32)cc1
Mus musculus [8]
  ED50: 1.6 mg/kg
[9]
  inhibition: 48%
[10]
  inhibition: -9%
Mus musculus [11]
  behavior: Partial stimulant
[12]
  inhibition: 21%
[13]
  inhibition: 5%
[14]
  inhibition: 38%
Mus musculus [15]
  ED50: > 60 mg/kg
Rattus norvegicus [16]
  Ki: ~100 nM

## Clc1ccc([C@@H]2CN3CCC[C@H]3c3ccccc32)c(Cl)c1
Rattus norvegicus [17]
  Inhibition: 52%
Rattus norvegicus [18]
  Inhibition: 34%
Rattus norvegicus [19]
  Inhibition: 31%

## Br.Oc1ccc([C@@H]2CN3CCC[C@@H]3c3ccccc32)cc1
Mus musculus [8]
  ED50: 0.09 mg/kg
[20]
  Ki: 252 nM
[21]
  Ki: 0.74 nM
[22]
  inhibition: 27%
[23]
  Ki: 5.1 nM
[24]
  inhibition: 3%
[9]
  inhibition: 65%
[25]
  inhibition: 70%
Mus musculus [15]
  ED50: 0.4 mg/kg
Mus musculus [26]
  behavior: Stimulant

## c1ccc([C@@H]2CN3CCCC[C@H]3c3ccccc32)cc1
Rattus norvegicus [27]
  Ki: 1000 nM
[28]
  inhibition: 11%
Mus musculus [11]
  behavior: Weak
[29]
  inhibition: 27%

## O=C(Nc1ccccc1)Nc1ccc([C@@H]2CN3CCC[C@H]3c3ccccc32)cc1
[30]
  Ki: 54 nM
Mus musculus [8]
  ED50: 10 mg/kg
[21]
  Ki: 41.3 nM
[23]
  Ki: 9.8 nM
Mus musculus [15]
  ED50: > 60 mg/kg
